According to ChEMBL document CHEMBL4261655, “Matrix metalloproteinase-12 inhibitors: synthesis, structure-activity relationships and intestinal absorption of novel sugar-based biphenylsulfonamide carboxylates” (Bioorg Med Chem, 2018):

How the values were obtained:
[1] = target: Matrix metalloproteinase-9 (Homo sapiens, UniProt P14780); experiment: Inhibition of recombinant human MMP9 using Mca-Lys-Pro-Leu-Gly-Leu-Dap(Dnp)-Ala-Arg-NH2 as substrate preincubated for 3 hrs followed by substrate addition and measured every 10 secs for 15 mins by fluorescence assay
How it was run: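 Pro-enzyme activated just before use with 1 mM APMA for 1 h at 37 °C; 1.3 nM final enzyme. Inhibitor at seven concentrations, 3 h at 25 °C; 2 µM final substrate. Fluorescence read at ex 325/em 400 nm. Done in triplicate. IC50 fitted as vi/v0 = 1/(1+[I]/IC50).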

[2] = target: Macrophage metalloelastase (Homo sapiens, UniProt P39900); experiment: Inhibition of recombinant human MMP12 using Mca-Lys-Pro-Leu-Gly-Leu-Dap(Dnp)-Ala-Arg-NH2 as substrate preincubated for 3 hrs followed by substrate addition and measured every 10 secs for 15 mins by fluorescence assay
How it was run: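 Inhibitor at seven concentrations, 3 h at 25 °C; 2 µM final substrate. Fluorescence read at ex 325/em 400 nm. Done in triplicate. IC50 fitted as vi/v0 = 1/(1+[I]/IC50).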

[3] = Solubility in water; type: physicochemical

Matrix metalloproteinase-9, sequence (P14780 whole entry): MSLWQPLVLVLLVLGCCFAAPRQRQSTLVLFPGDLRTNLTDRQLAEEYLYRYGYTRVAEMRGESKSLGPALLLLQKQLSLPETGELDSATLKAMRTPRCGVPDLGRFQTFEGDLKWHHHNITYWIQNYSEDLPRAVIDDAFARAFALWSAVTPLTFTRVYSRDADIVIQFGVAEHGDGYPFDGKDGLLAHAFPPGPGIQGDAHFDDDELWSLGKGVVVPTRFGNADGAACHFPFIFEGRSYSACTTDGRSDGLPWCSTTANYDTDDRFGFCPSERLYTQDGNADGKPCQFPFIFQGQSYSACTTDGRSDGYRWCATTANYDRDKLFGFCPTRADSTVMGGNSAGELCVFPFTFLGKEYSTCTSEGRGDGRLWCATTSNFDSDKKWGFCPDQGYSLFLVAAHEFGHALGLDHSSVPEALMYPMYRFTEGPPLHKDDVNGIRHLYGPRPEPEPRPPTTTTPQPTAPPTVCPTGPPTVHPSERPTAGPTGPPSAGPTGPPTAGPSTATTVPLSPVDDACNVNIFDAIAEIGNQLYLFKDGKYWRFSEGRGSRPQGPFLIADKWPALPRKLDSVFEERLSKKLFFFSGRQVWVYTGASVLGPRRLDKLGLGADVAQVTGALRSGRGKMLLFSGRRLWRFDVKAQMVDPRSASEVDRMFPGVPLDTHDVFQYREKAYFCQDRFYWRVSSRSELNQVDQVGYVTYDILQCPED
Macrophage metalloelastase, sequence (P39900 whole entry): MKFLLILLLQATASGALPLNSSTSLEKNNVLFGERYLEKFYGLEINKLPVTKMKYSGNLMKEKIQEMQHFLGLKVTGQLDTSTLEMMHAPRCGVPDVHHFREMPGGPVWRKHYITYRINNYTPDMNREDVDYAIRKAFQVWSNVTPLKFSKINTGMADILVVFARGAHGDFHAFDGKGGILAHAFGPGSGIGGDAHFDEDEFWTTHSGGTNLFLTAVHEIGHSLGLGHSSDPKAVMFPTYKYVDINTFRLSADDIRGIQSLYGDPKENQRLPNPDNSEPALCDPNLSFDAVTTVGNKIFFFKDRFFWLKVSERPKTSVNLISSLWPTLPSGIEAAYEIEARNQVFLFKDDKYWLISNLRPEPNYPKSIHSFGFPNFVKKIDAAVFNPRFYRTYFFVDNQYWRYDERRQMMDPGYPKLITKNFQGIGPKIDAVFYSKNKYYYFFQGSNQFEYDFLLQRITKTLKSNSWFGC

CC(=O)OC[C@H]1O[C@@H](NC(=S)NCCN([C@@H](C(=O)O)C(C)C)S(=O)(=O)c2ccc(-c3ccccc3)cc2)[C@H](OC(C)=O)[C@@H](OC(C)=O)[C@@H]1OC(C)=O
IC50 [1]: 880 nM
IC50 [2]: 19 nM

CO[C@@H]1O[C@H](CN([C@@H](C(=O)O)C(C)C)S(=O)(=O)c2ccc(-c3ccccc3)cc2)[C@@H](O)[C@H](O)[C@H]1O
IC50 [1]: 2200 nM
IC50 [2]: 51 nM

CO[C@@H]1O[C@H](CNC(=S)NCCN([C@@H](C(=O)O)C(C)C)S(=O)(=O)c2ccc(-c3ccccc3)cc2)[C@@H](OC(C)=O)[C@H](OC(C)=O)[C@H]1OC(C)=O
IC50 [1]: 32 nM
IC50 [2]: 20 nM

CO[C@@H]1O[C@H](CN([C@@H](C(=O)O)C(C)C)S(=O)(=O)c2ccc(-c3ccccc3)cc2)[C@@H](OC(C)=O)[C@H](OC(C)=O)[C@H]1OC(C)=O
IC50 [1]: 2600 nM
IC50 [2]: 84 nM

CO[C@@H]1O[C@H](CNC(=S)NCCN([C@@H](C(=O)O)C(C)C)S(=O)(=O)c2ccc(-c3ccccc3)cc2)[C@@H](O)[C@H](O)[C@H]1O
IC50 [1]: 520 nM
IC50 [2]: 65 nM

CC(=O)N[C@@H]1[C@@H](O)[C@H](O)[C@@H](CO)O[C@H]1NC(=S)NCCN([C@@H](C(=O)O)C(C)C)S(=O)(=O)c1ccc(-c2ccccc2)cc1
IC50 [1]: 5400 nM
solubility [3]: > 5 mM
IC50 [2]: 40 nM

CC(=O)N[C@@H]1[C@@H](O)[C@H](O)[C@@H](CO)O[C@H]1N([C@@H](C(=O)O)C(C)C)S(=O)(=O)c1ccc(-c2ccccc2)cc1
IC50 [2]: 9200 nM

CC(=O)N[C@@H]1[C@@H](OC(C)=O)[C@H](OC(C)=O)[C@@H](COC(C)=O)O[C@H]1NC(=S)NCCN([C@@H](C(=O)O)C(C)C)S(=O)(=O)c1ccc(-c2ccccc2)cc1
IC50 [1]: 1200 nM
IC50 [2]: 18 nM

CC(C)[C@H](C(=O)O)N(CCNC(=S)N[C@@H]1O[C@H](CO)[C@@H](O)[C@H](O)[C@H]1O)S(=O)(=O)c1ccc(-c2ccccc2)cc1
IC50 [1]: 1120 nM
IC50 [2]: 98 nM

CC(=O)OC[C@H]1O[C@@H](N([C@@H](C(=O)O)C(C)C)S(=O)(=O)c2ccc(-c3ccccc3)cc2)[C@H](OC(C)=O)[C@@H](OC(C)=O)[C@@H]1OC(C)=O
IC50 [2]: 9600 nM

CO[C@@H]1O[C@H](CN([C@@H](C(=O)O)C(C)C)S(=O)(=O)c2ccc(-c3ccccc3)cc2)C(O)[C@H](O)C1NC(C)=O (single isomer, unassigned)
IC50 [1]: 890 nM
IC50 [2]: 41 nM

CC(=O)N[C@@H]1[C@@H](OC(C)=O)[C@H](OC(C)=O)[C@@H](COC(C)=O)O[C@H]1N([C@@H](C(=O)O)C(C)C)S(=O)(=O)c1ccc(-c2ccccc2)cc1
IC50 [2]: 40000 nM

CO[C@@H]1O[C@H](CN([C@@H](C(=O)O)C(C)C)S(=O)(=O)c2ccc(-c3ccccc3)cc2)[C@@H](OC(C)=O)[C@H](OC(C)=O)[C@H]1NC(C)=O
IC50 [1]: 1240 nM
IC50 [2]: 83 nM

CC(C)[C@H](C(=O)O)N([C@@H]1O[C@H](CO)[C@@H](O)[C@H](O)[C@H]1O)S(=O)(=O)c1ccc(-c2ccccc2)cc1
IC50 [1]: > 50000 nM
IC50 [2]: 1300 nM
